# Measurements from article PMC13322713 (Molecular imaging and biology, 2025).
# “And” between values parts separate entries of the source, which are not always exact repeats. Identical values can stand only once.
# Legend:
# [1] = Whole-body radioactivity / excretion during PET/CT study; set-up: species or system mice; conditions: female, athymic nude, mouse, in vivo, iv, 0.175 nmol per injection, total radioactivity
# [2] = system: pancreatic BxPC-3 (αvβ6 +) cells; assay: Cell binding and internalization, BxPC-3 cells; type: cell-based
# Method in brief: (§1)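 Cells cultured at 37 °C, 5% CO2 with 10% FBS and 1% PSG: puromycin-containing DMEM for the DX3 pair, RPMI for BxPC-3. Integrin expression was checked by flow cytometry beforehand. The radiotracer was incubated 1 h with 3.75 × 10^6 cells per experiment in PBS containing calcium and magnesium, with non-fat dry milk blocking. Internalization was at 37 °C. Bound and internalized fractions are expressed as % of total radioactivity, quadruplicate, mean ± SD.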
# [3] = system: DX3puroβ6 (αvβ6 +) cells; assay: Cell binding and internalization, DX3puroβ6 cells; type: cell-based
# Method in brief: as §1
# [4] = system: DX3puro (αvβ6 −) cells; assay: Cell binding and internalization, DX3puro cells; type: cell-based; conditions: 1 h, 3.75 × 10^6 cells/experiment, mean ± SD, n = 4
# Method in brief: as §1
# [5] = Lipophilicity logD7.4, octanol/PBS partitioning; type: physicochemical; conditions: pH 7.4
# [6] = biological target: integrin αvβ6 (Homo sapiens, UniProt P06756+P18564); assay: Competitive binding ELISA against Bt-LAP; conditions: ratio of ELISA IC50s
# Method in brief: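 Competitive ELISAs used biotinylated LAP as ligand for integrin αvβ6 and biotinylated vitronectin for αvβ3. IC50s came from a sigmoidal fit of binding over a peptide concentration range. The ratio is αvβ3 IC50 divided by αvβ6 IC50.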
# [7] = Biodistribution in BxPC-3 tumor-bearing mice; type: in vivo; conditions: female, athymic nude, mouse, iv, 0.175 nmol per injection, total radioactivity
# Method in brief: (§2)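 Female athymic nude mice, inoculated subcutaneously with 5 × 10^6 BxPC-3 cells in RPMI/Matrigel (1/1 v/v), used at ~0.5 cm tumor diameter (approx. 3 weeks). Isoflurane-anesthetized mice received the tail-vein radiotracer in PBS at 2.2–3.3 MBq, with mass held at 0.175 nmol by adding nonmetallated compound. Tissues collected 1, 2 and 4 h p.i. (n = 4 per time point), rinsed, γ-counted, and expressed as decay-corrected %ID/g, mean ± SD.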
# [8] = system: BxPC-3 tumor-bearing mice; assay: Biodistribution in BxPC-3 tumor-bearing mice; type: in vivo
# Method in brief: as §2
# Chain of integrin αvβ6 (P06756 31-1048): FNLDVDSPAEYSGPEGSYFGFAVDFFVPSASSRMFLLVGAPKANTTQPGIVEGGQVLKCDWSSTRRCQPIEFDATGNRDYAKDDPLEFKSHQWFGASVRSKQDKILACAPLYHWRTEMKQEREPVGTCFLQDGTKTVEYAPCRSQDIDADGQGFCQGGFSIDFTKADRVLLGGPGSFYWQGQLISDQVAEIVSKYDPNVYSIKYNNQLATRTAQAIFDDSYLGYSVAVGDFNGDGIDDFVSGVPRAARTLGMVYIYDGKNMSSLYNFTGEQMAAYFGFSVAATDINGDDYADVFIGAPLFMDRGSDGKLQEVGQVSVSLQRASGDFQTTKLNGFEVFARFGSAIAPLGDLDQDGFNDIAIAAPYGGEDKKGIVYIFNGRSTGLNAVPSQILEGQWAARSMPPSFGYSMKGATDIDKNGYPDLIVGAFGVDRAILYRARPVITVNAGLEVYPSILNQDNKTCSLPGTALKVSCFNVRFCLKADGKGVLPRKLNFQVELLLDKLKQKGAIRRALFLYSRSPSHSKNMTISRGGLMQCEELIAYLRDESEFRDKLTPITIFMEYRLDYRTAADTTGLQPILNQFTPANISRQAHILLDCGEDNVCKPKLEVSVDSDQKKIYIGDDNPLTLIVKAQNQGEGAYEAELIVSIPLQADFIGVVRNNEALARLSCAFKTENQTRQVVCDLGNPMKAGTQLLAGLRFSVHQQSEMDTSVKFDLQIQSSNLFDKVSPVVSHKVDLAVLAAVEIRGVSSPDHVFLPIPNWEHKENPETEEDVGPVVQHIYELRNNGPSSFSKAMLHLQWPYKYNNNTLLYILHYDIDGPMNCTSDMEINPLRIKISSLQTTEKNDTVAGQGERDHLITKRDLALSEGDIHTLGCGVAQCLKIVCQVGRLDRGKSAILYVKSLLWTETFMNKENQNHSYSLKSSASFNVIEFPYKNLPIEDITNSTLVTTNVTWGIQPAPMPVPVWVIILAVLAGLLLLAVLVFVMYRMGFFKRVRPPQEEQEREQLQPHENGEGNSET
# Chain of integrin αvβ6 (P18564 22-788): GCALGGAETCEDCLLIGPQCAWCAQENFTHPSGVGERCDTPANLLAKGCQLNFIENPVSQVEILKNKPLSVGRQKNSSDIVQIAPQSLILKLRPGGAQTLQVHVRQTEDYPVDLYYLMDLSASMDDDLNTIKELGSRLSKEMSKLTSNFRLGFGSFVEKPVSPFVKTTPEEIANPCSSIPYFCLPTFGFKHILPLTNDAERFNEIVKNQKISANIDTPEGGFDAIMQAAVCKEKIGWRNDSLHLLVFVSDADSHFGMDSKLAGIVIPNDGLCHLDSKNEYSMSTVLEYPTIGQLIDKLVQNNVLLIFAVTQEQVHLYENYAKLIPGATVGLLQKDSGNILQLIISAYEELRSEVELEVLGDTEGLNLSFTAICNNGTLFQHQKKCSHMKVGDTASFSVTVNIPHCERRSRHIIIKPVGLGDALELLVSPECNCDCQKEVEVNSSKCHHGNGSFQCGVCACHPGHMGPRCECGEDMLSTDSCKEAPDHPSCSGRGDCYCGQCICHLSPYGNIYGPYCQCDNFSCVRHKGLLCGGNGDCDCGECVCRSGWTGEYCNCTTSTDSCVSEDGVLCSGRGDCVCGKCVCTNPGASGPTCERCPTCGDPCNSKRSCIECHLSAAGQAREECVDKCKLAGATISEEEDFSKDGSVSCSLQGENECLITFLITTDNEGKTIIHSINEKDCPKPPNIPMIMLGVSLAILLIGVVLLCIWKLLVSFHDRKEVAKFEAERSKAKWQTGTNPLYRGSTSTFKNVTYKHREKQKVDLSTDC
smiles,measurement,setting,value
CC(C)C[C@H](NC(=O)[C@H](CC(=O)O)NC(=O)CNC(=O)[C@H](CCCNC(=N)N)NC(=O)[C@H](CC(C)C)NC(=O)[C@H](CC(N)=O)NC(=O)[C@@H]1CCCN1C(=O)[C@@H](NC(=O)CNC(=O)[C@H](CC(N)=O)NC(=O)CNC(=O)CCOCCOCCOCCOCCOCCOCCOCCOCCOCCOCCOCCOCCOCCOCCOCCOCCOCCOCCOCCOCCOCCOCCOCCOCCOCCOCCOCCOCCNC(=O)CN1CCN(CC(=O)O)CCN(CC(=O)O)CC1)C(C)C)C(=O)N[C@@H](CCC(N)=O)C(=O)N[C@H](C(=O)N[C@@H](CC(C)C)C(=O)NCC(=O)N[C@@H](CCC(N)=O)C(=O)N[C@@H](CCCNC(=N)N)C(=O)N[C@H](C(=O)NCC(=O)N[C@@H](CCCNC(=N)N)C(=O)N[C@H](C(=O)NCCOCCOCCOCCOCCOCCOCCOCCOCCOCCOCCOCCOCCOCCOCCOCCOCCOCCOCCOCCOCCOCCOCCOCCOCCOCCOCCOCCOCCC(N)=O)[C@@H](C)O)C(C)C)C(C)C [[^18F]AlF NOTA-5G],dose excreted at 4 h,[1],80%
same,Radioactivity internalized,"[2]; BxPC-3, 1 h at 37 °C, abstract: of bound activity",≥ 50%
same,"Cell binding, % of total radioactivity bound","[2]; BxPC-3 αvβ6(+), 1 h, 3.75 × 10^6 cells/experiment, mean ± SD, n = 4",29.1 ± 3.7%
same,Ratio of cell binding DX3puroβ6 vs DX3puro,[3]; 1 h,33/1
same,Ratio of internalization DX3puroβ6 vs DX3puro,[3]; 1 h at 37 °C,96/1
same,Radioactivity internalized,"[3]; DX3puroβ6, 1 h at 37 °C, abstract: of bound activity",≥ 50%
same,"Cell binding, % of total radioactivity bound","[3]; DX3puroβ6 αvβ6(+), 1 h, 3.75 × 10^6 cells/experiment, mean ± SD, n = 4",66% and 66.2 ± 0.8%
same,"Cell binding, % of total radioactivity bound",[4],2% and 2.0 ± 0.2%
same,logD,[5],-2.34 ± 0.08
same,IC50-ratio (αvβ3 vs αvβ6),[6],> 7700/1
same,tissue uptake at 1 h,[7]; BxPC-3 tumor,2.3 ± 0.4 %ID/g
same,tissue uptake at 4 h,[7]; BxPC-3 tumor,1.8 ± 0.6 %ID/g
same,tissue uptake at 1 h,[7]; blood,0.16 ± 0.03 %ID/g
same,tissue uptake at 4 h,[7]; blood,0.01 ± 0.01 %ID/g
same,excreta dose per gram or mL at 1 h,[7]; feces,0.7 ± 0.1 %ID/g
same,excreta dose per gram or mL at 4 h,[7]; feces,5 ± 2.1 %ID/g
same,tissue uptake at 1 h,[7]; kidneys,18.6 ± 6.4 %ID/g
same,tissue uptake at 4 h,[7]; kidneys,12.5 ± 1.8 %ID/g
same,Tumor/blood ratio,[8]; 2 h p.i.,greater than 15/1
same,Tumor/liver ratio,[8]; 2 h p.i.,greater than 15/1
same,Tumor/pancreas ratio,[8]; 2 h p.i.,greater than 15/1
same,Tumor/blood ratio,[8]; 4 h p.i.,162/1
same,Tumor/liver ratio,[8]; 4 h p.i.,24/1
same,Tumor/muscle ratio,[8]; 4 h p.i.,6/1
same,Tumor/pancreas ratio,[8]; 4 h p.i.,18/1
same,"Radioactivity levels in tissues aside from kidneys and GI tract, including bone","[8]; all time points (1, 2, 4 h p.i.)",≤ 1.6 % ID/g
